From ChEMBL document CHEMBL1629686, “Substrate selectivity and a novel role in inhibitor discrimination by residue 237 in the KPC-2 beta-lactamase” (Antimicrob Agents Chemother, 2010)
In brackets after ≈: the same amount, converted by molar mass.

How the values were obtained:
Klebsiella pneumoniae [1] = experiment: Selectivity index, Ratio of Kcat/Km for Klebsiella pneumoniae 1534 beta-lactamase KPC-2 T237S mutant to ratio of Kcat/Km for Klebsiella pneumoniae 1534 beta-lactamase KPC-2 by spectrophotometric analysis
Method in brief: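 Kinetics used purified enzymes in 10 mM PBS, pH 7.4, room temperature, with 10 nM enzyme and substrate in excess. Km and Vmax came from a Michaelis-Menten fit. kcat/Km of the variant was compared with wild type as ΔΔG = −RT ln of the kcat/Km ratio.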

Escherichia coli [2] = experiment: Antimicrobial activity against Escherichia coli DH10B harboring plasmid pBR322-catI carrying beta-lactamase KPC-2 by agar dilution method; type: functional; conditions: K-12 DH10B
Method in brief: (§1)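 LB agar dilution MICs followed CLSI criteria, with inocula applied by Steers replicator. […] Piperacillin-tazobactam was tested at an 8:1 ratio. Wild-type and mutant blaKPC-2 were carried on pBC SK(+), or wild type on pBR322-catI, in E. coli DH10B.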

Klebsiella pneumoniae [3] = experiment: Ratio of Kcat/Km for Klebsiella pneumoniae 1534 beta-lactamase KPC-2 T237A mutant by spectrophotometric analysis
Method in brief: (§2)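 Purified KPC-2 variant enzymes (periplasmic lysate from E. coli, preparative isoelectric focusing). Hydrolysis followed by diode-array spectrophotometry in 10 mM PBS, pH 7.4, room temperature. Enzyme at 10 nM with substrate in molar excess for pseudo-first-order conditions. Vmax and Km came from a nonlinear least-squares Michaelis-Menten fit.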

Escherichia coli [4] = experiment: Antimicrobial activity against Escherichia coli DH10B harboring beta-lactamase KPC-2 T237S mutant by agar dilution method; type: functional; conditions: K-12 DH10B; method in brief: as §1
Klebsiella pneumoniae [5] = experiment: Ratio of Kcat/Km for Klebsiella pneumoniae 1534 beta-lactamase KPC-2 T237S mutant by spectrophotometric analysis; method in brief: as §2
Escherichia coli [6] = experiment: Antimicrobial activity against Escherichia coli DH10B harboring beta-lactamase KPC-2 T237W mutant by agar dilution method; type: functional; conditions: K-12 DH10B; method in brief: as §1
Escherichia coli [7] = experiment: Antimicrobial activity against Escherichia coli DH10B harboring beta-lactamase KPC-2 T237D mutant by agar dilution method; type: functional; conditions: K-12 DH10B; method in brief: as §1
Klebsiella pneumoniae [8] = experiment: Antimicrobial activity against Klebsiella pneumoniae 1534 expressing beta-lactamase KPC-2 by agar dilution method; type: functional
Method in brief: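 MICs were determined by LB agar dilution following CLSI criteria, with a Steers replicator. […] Piperacillin-tazobactam was kept at an 8:1 ratio.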

Klebsiella pneumoniae [9] = experiment: Activity of Klebsiella pneumoniae 1534 beta-lactamase KPC-2 T237S mutant by spectrophotometric analysis; method in brief: as §2
Escherichia coli [10] = experiment: Antimicrobial activity against Escherichia coli DH10B harboring plasmid pBC SK(+) carrying wild type beta-lactamase KPC-2 by agar dilution method; type: functional; conditions: K-12 DH10B; method in brief: as §1
Klebsiella pneumoniae [11] = experiment: Activity of Klebsiella pneumoniae 1534 beta-lactamase KPC-2 T237A mutant by spectrophotometric analysis; method in brief: as §2
Escherichia coli [12] = experiment: Antimicrobial activity against Escherichia coli DH10B harboring beta-lactamase KPC-2 T237N mutant by agar dilution method; type: functional; conditions: K-12 DH10B; method in brief: as §1
Escherichia coli [13] = experiment: Antimicrobial activity against Escherichia coli DH10B harboring beta-lactamase KPC-2 T237P mutant by agar dilution method; type: functional; conditions: K-12 DH10B; method in brief: as §1
Escherichia coli [14] = experiment: Antimicrobial activity against Escherichia coli DH10B harboring beta-lactamase KPC-2 T237M mutant by agar dilution method; type: functional; conditions: K-12 DH10B; method in brief: as §1
Escherichia coli [15] = experiment: Antimicrobial activity against Escherichia coli DH10B harboring beta-lactamase KPC-2 T237G mutant by agar dilution method; type: functional; conditions: K-12 DH10B; method in brief: as §1
Escherichia coli [16] = experiment: Antimicrobial activity against Escherichia coli DH10B harboring beta-lactamase KPC-2 T237F mutant by agar dilution method; type: functional; conditions: K-12 DH10B; method in brief: as §1
Escherichia coli [17] = experiment: Antimicrobial activity against Escherichia coli DH10B by agar dilution method; type: functional; conditions: K-12 DH10B; method in brief: as §1
Escherichia coli [18] = experiment: Antimicrobial activity against Escherichia coli DH10B harboring plasmid […] by agar dilution method; type: functional; conditions: K-12 DH10B; method in brief: as §1
Escherichia coli [19] = experiment: Antimicrobial activity against Escherichia coli DH10B harboring beta-lactamase KPC-2 T237V mutant by agar dilution method; type: functional; conditions: K-12 DH10B; method in brief: as §1
Escherichia coli [20] = experiment: Antimicrobial activity against Escherichia coli DH10B harboring beta-lactamase KPC-2 T237R mutant by agar dilution method; type: functional; conditions: K-12 DH10B; method in brief: as §1
Escherichia coli [21] = experiment: Antimicrobial activity against Escherichia coli DH10B harboring beta-lactamase KPC-2 T237E mutant by agar dilution method; type: functional; conditions: K-12 DH10B; method in brief: as §1
Escherichia coli [22] = experiment: Antimicrobial activity against Escherichia coli DH10B harboring beta-lactamase KPC-2 T237Q mutant by agar dilution method; type: functional; conditions: K-12 DH10B; method in brief: as §1
Escherichia coli [23] = experiment: Antimicrobial activity against Escherichia coli DH10B harboring beta-lactamase KPC-2 T237Y mutant by agar dilution method; type: functional; conditions: K-12 DH10B; method in brief: as §1
Escherichia coli [24] = experiment: Antimicrobial activity against Escherichia coli DH10B harboring beta-lactamase KPC-2 T237C mutant by agar dilution method; type: functional; conditions: K-12 DH10B; method in brief: as §1
Escherichia coli [25] = experiment: Antimicrobial activity against Escherichia coli DH10B harboring beta-lactamase KPC-2 T237A mutant by agar dilution method; type: functional; conditions: K-12 DH10B; method in brief: as §1
Escherichia coli [26] = experiment: Antimicrobial activity against Escherichia coli DH10B harboring beta-lactamase KPC-2 T237K mutant by agar dilution method; type: functional; conditions: K-12 DH10B; method in brief: as §1
Escherichia coli [27] = experiment: Antimicrobial activity against Escherichia coli DH10B harboring beta-lactamase KPC-2 T237I mutant by agar dilution method; type: functional; conditions: K-12 DH10B; method in brief: as §1
Escherichia coli [28] = experiment: Antimicrobial activity against Escherichia coli DH10B harboring beta-lactamase KPC-2 T237L mutant by agar dilution method; type: functional; conditions: K-12 DH10B; method in brief: as §1
Escherichia coli [29] = experiment: Antimicrobial activity against Escherichia coli DH10B harboring beta-lactamase KPC-2 T237H mutant by agar dilution method; type: functional; conditions: K-12 DH10B; method in brief: as §1

Row | SMILES | MIC (Escherichia coli [2]) | MIC (Escherichia coli [4]) | MIC (Escherichia coli [6]) | MIC (Escherichia coli [7]) | MIC (Klebsiella pneumoniae [8]) | MIC (Escherichia coli [10]) | MIC (Escherichia coli [12]) | MIC (Escherichia coli [13]) | MIC (Escherichia coli [14]) | MIC (Escherichia coli [15]) | MIC (Escherichia coli [16]) | MIC (Escherichia coli [17]) | MIC (Escherichia coli [18]) | MIC (Escherichia coli [19]) | MIC (Escherichia coli [20]) | MIC (Escherichia coli [21]) | MIC (Escherichia coli [22]) | MIC (Escherichia coli [23]) | MIC (Escherichia coli [24]) | MIC (Escherichia coli [25]) | other results
1 | C[C@@H](O)[C@H]1C(=O)N2C(C(=O)O)=C(SCCNC=N)C[C@H]12 [IMIPENEM ANHYDROUS] | 8 µg/mL (≈ 26.7 µM) | 1 µg/mL (≈ 3.34 µM) | 0.25 µg/mL (≈ 0.835 µM) | 0.25 µg/mL (≈ 0.835 µM) | 8 µg/mL (≈ 26.7 µM) | 0.5 µg/mL (≈ 1.67 µM) |  |  |  |  |  |  |  |  |  |  |  |  |  |  | fold change (FC) (Klebsiella pneumoniae [1]): 2.7; kcat/Km (Klebsiella pneumoniae [3]): 220000 M⁻¹ s⁻¹; kcat/Km (Klebsiella pneumoniae [5]): 1e+06 M⁻¹ s⁻¹; Km (Klebsiella pneumoniae [9]): 21 µM; kcat (Klebsiella pneumoniae [9]): 21 s⁻¹; Km (Klebsiella pneumoniae [11]): 31 µM; kcat (Klebsiella pneumoniae [11]): 6.8 s⁻¹
2 | CC(=O)OCC1=C(C(=O)O)N2C(=O)[C@@H](NC(=O)Cc3cccs3)[C@H]2SC1 [CEPHALOTHIN] | 512 µg/mL (≈ 1290 µM) | 256 µg/mL (≈ 646 µM) | 32 µg/mL (≈ 80.7 µM) | 4 µg/mL (≈ 10.1 µM) | 1020 µg/mL (≈ 2580 µM) | 256 µg/mL (≈ 646 µM) | 4 µg/mL (≈ 10.1 µM) | 2 µg/mL (≈ 5.04 µM) | 16 µg/mL (≈ 40.4 µM) | 4 µg/mL (≈ 10.1 µM) | 4 µg/mL (≈ 10.1 µM) | 4 µg/mL (≈ 10.1 µM) | 4 µg/mL (≈ 10.1 µM) | 8 µg/mL (≈ 20.2 µM) | 4 µg/mL (≈ 10.1 µM) | 4 µg/mL (≈ 10.1 µM) | 16 µg/mL (≈ 40.4 µM) | 16 µg/mL (≈ 40.4 µM) | 4 µg/mL (≈ 10.1 µM) | 32 µg/mL (≈ 80.7 µM) | fold change (FC) (Klebsiella pneumoniae [1]): 2.7; kcat/Km (Klebsiella pneumoniae [3]): 900000 M⁻¹ s⁻¹; kcat/Km (Klebsiella pneumoniae [5]): 3.6e+06 M⁻¹ s⁻¹; Km (Klebsiella pneumoniae [9]): 18 µM; kcat (Klebsiella pneumoniae [9]): 65 s⁻¹; MIC (Escherichia coli [26]): 4 µg/mL (≈ 10.1 µM); MIC (Escherichia coli [27]): 4 µg/mL (≈ 10.1 µM); MIC (Escherichia coli [28]): 8 µg/mL (≈ 20.2 µM); Km (Klebsiella pneumoniae [11]): 30 µM; kcat (Klebsiella pneumoniae [11]): 26 s⁻¹; MIC (Escherichia coli [29]): 16 µg/mL (≈ 40.4 µM)
3 | C[C@@H](O)[C@H]1C(=O)N2C(C(=O)O)=C(S[C@@H]3CN[C@H](CNS(N)(=O)=O)C3)[C@H](C)[C@H]12 [DORIPENEM] | 4 µg/mL (≈ 9.51 µM) | 0.25 µg/mL (≈ 0.595 µM) | 0.06 µg/mL (≈ 0.143 µM) | 0.06 µg/mL (≈ 0.143 µM) | 4 µg/mL (≈ 9.51 µM) | 0.25 µg/mL (≈ 0.595 µM) | 0.06 µg/mL (≈ 0.143 µM) | 0.06 µg/mL (≈ 0.143 µM) | 0.06 µg/mL (≈ 0.143 µM) | 0.06 µg/mL (≈ 0.143 µM) | 0.06 µg/mL (≈ 0.143 µM) | 0.06 µg/mL (≈ 0.143 µM) | 0.06 µg/mL (≈ 0.143 µM) | 0.06 µg/mL (≈ 0.143 µM) | 0.06 µg/mL (≈ 0.143 µM) | 0.06 µg/mL (≈ 0.143 µM) | 0.06 µg/mL (≈ 0.143 µM) | 0.06 µg/mL (≈ 0.143 µM) | 0.06 µg/mL (≈ 0.143 µM) | 0.06 µg/mL (≈ 0.143 µM) | MIC (Escherichia coli [26]): 0.06 µg/mL (≈ 0.143 µM); MIC (Escherichia coli [27]): 0.06 µg/mL (≈ 0.143 µM); MIC (Escherichia coli [28]): 0.06 µg/mL (≈ 0.143 µM); MIC (Escherichia coli [29]): 0.06 µg/mL (≈ 0.143 µM)
4 | C[C@@H](O)[C@H]1C(=O)N2C(C(=O)O)=C(S[C@@H]3CN[C@H](C(=O)N(C)C)C3)[C@H](C)[C@H]12 [MEROPENEM] | 2 µg/mL (≈ 5.22 µM) | 0.5 µg/mL (≈ 1.3 µM) | 0.06 µg/mL (≈ 0.156 µM) | 0.06 µg/mL (≈ 0.156 µM) | 4 µg/mL (≈ 10.4 µM) | 0.25 µg/mL (≈ 0.652 µM) | 0.06 µg/mL (≈ 0.156 µM) | 0.06 µg/mL (≈ 0.156 µM) | 0.06 µg/mL (≈ 0.156 µM) | 0.06 µg/mL (≈ 0.156 µM) | 0.06 µg/mL (≈ 0.156 µM) | 0.06 µg/mL (≈ 0.156 µM) | 0.06 µg/mL (≈ 0.156 µM) | 0.06 µg/mL (≈ 0.156 µM) | 0.06 µg/mL (≈ 0.156 µM) | 0.06 µg/mL (≈ 0.156 µM) | 0.06 µg/mL (≈ 0.156 µM) | 0.06 µg/mL (≈ 0.156 µM) | 0.06 µg/mL (≈ 0.156 µM) | 0.06 µg/mL (≈ 0.156 µM) | MIC (Escherichia coli [26]): 0.06 µg/mL (≈ 0.156 µM); MIC (Escherichia coli [27]): 0.06 µg/mL (≈ 0.156 µM); MIC (Escherichia coli [28]): 0.06 µg/mL (≈ 0.156 µM); MIC (Escherichia coli [29]): 0.06 µg/mL (≈ 0.156 µM)
